MT1-MMP act inh = MT1-MMP (human) activation inhibition. HT1080 RFP-PRO-GFP cells, GFP/RFP ratio fluorescence, overnight; percent of plate control window, DMSO zero. AID 651647. P50281. 360,000 tested, 0.061% active. GFP/RFP ratio change, % at 20 µM;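 active = GFP/RFP ratio change of at least 30% with cell ATP level not reduced by more than half and red fluorescence within 50% of control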
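Assay system: HT1080 cells carrying an RFP-PRO-GFP reporter | Dosing: Single dose of 20 µM compound, 1% DMSO final | Incubation: Cells overnight before dosing, compound overnight, 37 °C, 5% CO2 | Evaluation: GFP/RFP fluorescence ratio | Control set: DMSO and RFP-L50D-GFP cell wells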
MIN6 prolif = induces beta-cell replication in MIN6 cells; MIN6 cells proliferation, ATPlite luminescence, 48 h; cells starved in 0.2% serum; 100% = growth in 10% serum; proliferation, % at 10 µM; 330,000 tested, 0.29% active;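 active = compounds whose signal lies at least 3.5 SD above the mean of all wells on their plate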;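 note: 0% = DMSO-treated cells in low-serum medium and 100% = 10% serum control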
Myeloid diff MLP = compounds promoting myeloid differentiation | ER-HoxA9 myeloid progenitors, lysozyme-GFP differentiation, flow cytometry | calls only at 10 µM | 360,000 tested, 1% active | AID 624256;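 active = normalized GFP-positive differentiation at or above the plate's own cutoff, the solvent-only control mean plus 3 SD; inconclusive = no clear call, values can overlap the other calls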;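 note: cells exposed to compound for four days before flow analysis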
DAGLB inh = diacylglycerol lipase beta (human) inhibition | Q8NCG7 | HEK293T DAGLB membrane lysate, EnzChek fluorogenic substrate | inhibition, % at 5.17 µM | 340,000 tested, 0.059% active; in the data active = inhibition above about 34%;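 note: 0% = enzyme with vehicle and 100% = wells lacking enzyme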
NRP1-CendR mod = alters CendR peptide binding to human NRP-1; FAM-RPARPAR peptide binding to NRP-1, fluorescence polarization; 360,000 tested, 0.85% active; O14786; inhibition, % at 25 µM;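 active = inhibition or corrected inhibition above about 18%, plus a signal ratio from 0.5 to 1.5, limit read from the data, passing the limit was not always enough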
SENP1 inh = SENP1 (human) catalytic domain inhibition; AID 624204; recombinant SENP1 catalytic domain, CyPet-SUMO1-YPet FRET cleavage; Q9P0U3; 360,000 tested, 0.21% active; inhibition, % at 10 µM;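 active = inhibition at least 30% at 10 µM, raw YFP signal under a set limit, fluorescence ratio 0.5 to 1.5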;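 note: 0% = enzyme with DMSO and 100% = no enzyme wells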
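System: Recombinant human SENP1 catalytic domain, His6-tagged | Incubation: Enzyme reaction for 50 min at room temperature, dark | Medium: Tris pH 8 with BME, BSA, NP40 and catalase | Also added: 25 nM SUMO1 FRET substrate | Compound: 10 µM single point, 0.5% DMSO | Measured by: FRET fluorescence in CFP and YFP emission channels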
Starred values were filed as active, the others as inactive; i = inactive; u = inconclusive; x = no result given; + = active, no number. A selection: hits, their analogues and other compounds. The true share with any hit is near 2.4%.

SMILES | MT1-MMP act inh | MIN6 prolif | Myeloid diff MLP | DAGLB inh | NRP1-CendR mod | SENP1 inh
O=C(NC(=S)Nc1cc(Cl)ccc1O)c1cccc(Br)c1 | 0 | -2 | + | -2 | -4 | 3
COc1ccc(Cc2nc(-c3cccs3)no2)cc1 | 1 | -3 | i | -3 | 7 | 0
COC(=O)c1c(NC(=O)CN2CCC3(O)CCCCC3C2c2cc(OC)ccc2OC)sc(C)c1C (stereo unspecified) | -14 | -3 | i | -5 | 27* | -2
O=C(COc1ccccc1Cl)NCCCNC(=O)c1ccncc1 | -1 | -1 | i | -2 | 4 | -1
CCCn1c(C)nnc1SCC(=O)NC1CCCCC1 | 0 | 1 | i | 0 | 20 | -1
CCOc1cc(/C=C/C(=O)c2ccc3c(c2)OCCO3)ccc1OCC(=O)N(C)C | -5 | -3 | + | -2 | 4 | -9
CN(N)c1nc(-c2ccccc2)nnc1C(F)(F)F | 2 | 0 | i | -2 | 34* | 2
CCOC(=O)C1=C(Cc2ccc(OC)cc2)C(=O)c2ccccc2C1=O | -46 | x | + | -9 | 0 | 40*
CSc1nc2nc3c(c(=O)n2[nH]1)CCCC3 | 1 | 1 | i | 1 | -2 | -1
Cc1cc(=O)nc2c3ccccc3n(CC(=O)NC(C)c3ccc4c(c3)OCCO4)n12 (stereo unspecified) | -5 | -4 | i | 0 | -2 | -2
O=C(CN1C2CCCC1CC(NC(=O)C1CCCCC1)C2)Nc1ccccc1C(F)(F)F (stereo unspecified) | -2 | -3 | + | -6 | 10 | 4
Cc1cccc(Cn2c(N(C)Cc3ccccc3)nc3c2c(=O)[nH]c(=O)n3C)c1 | -4 | 4 | i | 11 | 26* | 3
CCN(CC)c1ccc(CNc2nc3ccccc3n2C(C)C)cc1 | -4 | -3 | i | -4 | -11 | -1
CCc1ccc(OC(=O)CN2C(=O)c3ccccc3C2=O)cc1 | 2 | -3 | i | -6 | 26* | 0
COc1cccc(NC(=O)CN(C)C(=O)CN2C(=O)NC(C)(c3ccc(C)cc3)C2=O)c1 (stereo unspecified) | 6 | -3 | i | 2 | 19* | 4
CC(C(=O)OCC(=O)c1cccc([N+](=O)[O-])c1)N1C(=O)C2C3CCC(C3)C2C1=O (stereo unspecified) | 0 | -1 | i | 2 | -16 | 2
CC1=C(C(=O)N2CCOCC2)CC(CC(=O)NCC2CCCCC2)C(=O)N1Cc1ccccc1 (stereo unspecified) | 6 | x | i | -1 | -5 | 1
O=C(CCC(=O)c1cccs1)NNC(=O)c1ccccc1Cl | -1 | -2 | i | -3 | 27* | -3
O=C(Nc1ccc(Cn2cccn2)cc1)c1ccc(COc2cccc(Br)c2)cc1 | 1 | -4 | + | -3 | 7 | 0
NC(=S)NNc1cc(Cl)cc(Cl)c1 | 19 | -1 | i | -3 | 7 | 0
COc1ncc(-c2ccc(N3C(c4ccsc4)=Cc4ccc(F)cc4C3CC(=O)c3ccco3)cc2)cn1 (stereo unspecified) | -16 | x | i | x | -1 | 4
Cc1cc(C)n(C(C)CC(=O)N2CCc3ccccc32)n1 (stereo unspecified) | 1 | 3 | i | -2 | 0 | 1
CC(Oc1ccc2c3c(c(=O)oc2c1)CCC3)C(=O)NCc1cccnc1 (stereo unspecified) | 0 | -1 | i | -1 | 14 | 3
C=C(C)CNC(=S)N/N=C1\CCCCc2ccccc21 | 0 | -6 | i | -5 | -6 | 2
CCCCn1nnnc1C(c1ccccc1)N1CCN(C(=O)c2ccco2)CC1 (stereo unspecified) | 2 | x | i | x | -1 | -1
SMILES | MT1-MMP act inh | MIN6 prolif | Myeloid diff MLP | DAGLB inh | NRP1-CendR mod | SENP1 inh
Nc1ccc(N)c(C(=O)O)c1 | -17 | -2 | i | -3 | 11 | 38*
CC(CCc1ccccc1)NC(=O)COC(=O)C1CCC(C(C)(C)C)CC1 (stereo unspecified) | 3 | -4 | i | -5 | 32* | 1
O=C(Cc1ccc(Cl)cc1Cl)NC1CCCCCC1 | 6 | -2 | + | -5 | -12 | -5
CCOc1cnc(-c2c(-c3c(Cl)cccc3Cl)noc2C)o1 | 3 | -3 | i | -5 | 27* | 1
Cc1ccc(C)c(S(=O)(=O)NCCC(=O)N2CCCC(C(N)=O)C2)c1 (stereo unspecified) | -2 | -3 | i | -1 | -2 | 2
COCCN(C(=O)CN1CCCc2ccccc21)c1c(N)n(Cc2ccccc2)c(=O)[nH]c1=O | -48 | 0 | i | -6 | 26* | -32
O=C(O)CCN1C(=O)c2ccc(NC(=O)c3ccco3)cc2C1=O | -3 | 5 | i | -1 | 21* | 0
COc1ccc(C(=O)N2CCC(C(=O)NCc3ccccn3)CC2)cc1 | 9 | -3 | x | 4 | 35* | -1
COc1cc(C=NNC(=O)C(=O)Nc2cccc(Cl)c2)cc(OC)c1O | 4 | x | + | 0 | -1 | 10
O=C(CN1N=C(c2ccccc2)CCC1=O)NCCN1CCc2ccccc2C1 | -2 | 4.6* | i | -2 | -12 | -2
CC(=O)c1coc2ccc(OCC(=O)O)cc12 | 7 | -3 | + | 0 | 14 | 2
O=P1(NC2CCCCC2)OCC2(CO1)COP(=O)(NC1CCCCC1)OC2 (stereo unspecified) | -1 | x | i | 1 | -7 | 3
Cc1cc(C)cc(NC(=S)Nc2cccc3ccccc23)c1 | 1 | -7 | i | 0 | 10 | -14
Cc1cnc(CNc2nc3cc(-c4ccccc4C)sc3c(=O)n2C)cn1 | 3 | x | i | x | 28* | 3
COC(=O)c1ccc(OC)c(Cn2c(=O)n(C)c(=O)c3ccccc32)c1 | 0 | -2 | i | -4 | 5 | 2
COc1ccc(C(=O)Nc2cccc(NC(C)=O)c2)cc1OC | 5 | 1 | + | -1 | -2 | 2
Cc1c(Cl)cnc(NC(=O)COC(=O)CNC(=O)c2ccccc2)c1Cl | -1 | -1 | i | -2 | -8 | -1
COc1ccc(NC(=O)C2C(=O)NC3(C)CC2c2ccccc2O3)cc1 (stereo unspecified) | -3 | -5 | i | -4 | 33* | 1
CC(C)(C)c1ccc(OC(=O)N2CCOCC2)cc1 | 4 | 1 | + | -3 | 13 | 4
COc1ccc(N2CCN(C(=O)c3cn(C4CCCC4)c(=O)c4c3c3ccccc3n4C)CC2)cc1 | -9 | -2 | i | 4 | 39* | -1

Screening results (PubChem)
